Assay outcomes as filed in PubChem.
Rows were chosen to be rich in hits. Some 3.5% of all compounds tested hit in one or more screens of this group.
RGS4 pot: potentiators or activators of RGS4; AID 463111; 310,000 compounds, 0.92% hits; HEK293 M3R/inducible RGS4, carbachol calcium flux Fluo4; active compounds read low; B-score at 10 µM;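 active = B-score of the integrated calcium signal more than 4 SD below the library mean, with starting fluorescence not abnormally high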;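 also: negative B-score means reduced calcium response which marks RGS4 activation or potentiation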
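Assay system: HEK293 FlpIn-TREx cells, stable M3R, doxycycline-inducible RGS4 / Probe or stimulus: carbachol, ECmax concentration / Times: overnight RGS4 induction, 30 min dye load 37 °C, 20 min compound RT / Signal: kinetic calcium fluorescence imaging with Fluo4-AM dye, 2 µM / Measure: Agonist-evoked peak-minus-minimum fluorescence over baseline, integrated ratio, B score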
MrgX1 PAM: allosterically activates human MrgX1 receptor signaling; Q96LB2; AID 588675; MrgX1-HEK293, Fluo-4 calcium flux, FDSS; active compounds read high; 310,000 compounds, 0.63% hits; B-score at 10 µM;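 active = plate-corrected calcium response at least 3 library SD above typical, normal starting fluorescence, not activating the receptor alone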;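 also: compound read alongside a low EC10 to EC30 dose of BAM8-22 agonist; peak minus trough fluorescence over baseline measured at the second addition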
Target sequence (Q96LB2 whole entry, looked up): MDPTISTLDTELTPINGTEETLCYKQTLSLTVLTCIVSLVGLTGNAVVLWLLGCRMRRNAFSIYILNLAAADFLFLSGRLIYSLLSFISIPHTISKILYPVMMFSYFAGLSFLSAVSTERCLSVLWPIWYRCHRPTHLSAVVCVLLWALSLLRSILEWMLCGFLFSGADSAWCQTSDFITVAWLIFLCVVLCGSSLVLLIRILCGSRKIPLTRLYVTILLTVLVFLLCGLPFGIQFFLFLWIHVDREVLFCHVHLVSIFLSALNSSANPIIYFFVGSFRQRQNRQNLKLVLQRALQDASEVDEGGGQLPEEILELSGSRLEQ
MrgX1 antag: human MrgX1 receptor antagonism, primary screen; Q96LB2; MRGX1-HEK293 calcium flux, Fluo-4, BAM8-22 antagonism; active compounds read low; B-score at 10 µM; 310,000 compounds, 1.3% hits;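 active = calcium-response B-score plate-corrected more than 3 library SD below zero, starting fluorescence within 5 deviations, no agonist response on first addition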;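 also: peak minus trough fluorescence over baseline after final BAM8-22 challenge near maximal dose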
RGS4 block: human RGS4 inhibition | B-score at 10 µM | AID 463165 | P49798 | HEK293 M3R/RGS4 inducible, Fluo-4 calcium flux; active compounds read high; triggered by carbachol at its EC20 | 310,000 compounds, 0.45% hits;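 active = B-score, a plate-corrected calcium signal, over three deviations above library mean, with baseline fluorescence within five deviations of library mean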;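 also: RGS4 expression induced by doxycycline in cells with stable M3 receptor; B-score is computed from the integrated fluorescence ratio over baseline after carbachol; higher B-score means a larger calcium signal and so more RGS4 inhibition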
Target sequence (P49798 whole entry, looked up): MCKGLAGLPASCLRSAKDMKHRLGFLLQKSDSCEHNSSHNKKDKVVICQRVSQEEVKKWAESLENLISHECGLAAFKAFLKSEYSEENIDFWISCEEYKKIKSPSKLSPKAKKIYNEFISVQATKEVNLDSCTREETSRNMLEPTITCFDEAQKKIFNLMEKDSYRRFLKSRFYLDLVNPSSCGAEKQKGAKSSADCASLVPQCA
MrgX1 agonist: human MrgX1 receptor agonism, primary screen | Q96LB2 | MrgX1-HEK293 cells, Fluo-4 calcium fluorescence, agonist mode; active compounds read high | B-score at 10 µM | 310,000 compounds, 0.44% hits | AID 588627;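 active = calcium response B-score plate-corrected fluorescence ratio at least 3 library SD, with starting fluorescence B-score inside 5 SD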
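Assay system: MrgX1-expressing HEK293 cells / Amount: fifteen thousand cells per well / Doses: test compound in the initial addition of three / Timing: cells plated overnight, dye loaded 0.5 h 37 °C, 0.5 h room temperature / Technique: kinetic calcium dye fluorescence, Fluo-4 NW / Control set: positive and negative controls per plate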
Active calls of the source: *; i = inactive; / = not tested or not shown.

SMILES | RGS4 pot | MrgX1 PAM | MrgX1 antag | RGS4 block | MrgX1 agonist
O=C1NC2(CCCCC2)C(=O)N1Cc1ccc([N+](=O)[O-])cc1 | i | i | -7.2* | i | i
O=C(Nc1ccc(-c2nc3ccccc3o2)cc1)c1ccc(N2CCOCC2)c([N+](=O)[O-])c1 | i | i | -6.5* | i | i
CCCCCCCCCn1ccc(=N)cc1 | i | i | i | i | i
CCOc1ccc2nc(NCCNC(=O)C(C)C)c(C)cc2c1 | -7.4* | i | i | i | i
CC(C)c1nc2sc3c(=S)nc[nH]c3c2c2c1CCC2 | i | i | i | i | i
COc1ccc(Cl)cc1NC(=O)COC(=O)CCCN1C(=O)c2ccccc2C1=O | i | i | i | i | i
COc1ccc([C@H]2[C@H](C(=O)C(C)(C)C)N3N=Cc4ccccc4C3C23C(=O)OC(C)(C)OC3=O)cc1 (some centres undefined) | i | i | -6.1* | i | i
O=c1c(Cl)c2oc3ccccc3nc-2c2ccccc12 | i | i | -5.7* | i | i
N/C(=N\OC(=O)c1cccnc1)c1ccc(Cl)cc1Cl | i | i | -4.6* | i | i
CCc1ccc(N2CC(C(=O)N/N=C/c3ccccc3OC)CC2=O)cc1 (centres undefined) | i | i | i | i | i
COc1ccc(-c2nn(-c3ccccc3)cc2/C=C2/SC(=S)N(CCC(=O)O)C2=O)c(C)c1 | -7.7* | i | i | i | i
Cc1ccccc1Cn1ccc(NC(=O)CCSc2nc(-c3ccco3)cc(C(F)(F)F)n2)n1 | i | i | i | i | i
CCOC(=O)[C@@H]1[C@H]2COc3cc(OC)ccc3[C@@H]2N2C(=O)N(c3ccc(C)cc3)C(=O)[C@@]12C | i | i | i | i | i
CC(C)(C)CC(=O)NCCc1csc(-c2ccccc2)n1 | i | i | i | i | i
COC(=O)c1ccc(NC(=O)c2cccc(C)c2[N+](=O)[O-])cc1 | i | i | -6.3* | i | i
Cn1c2ccccc2c(=O)c2c(=O)n(C3CCCCCC3)c(C3CCCCC3)nc21 | i | / | / | i | /
C/C(CCC(C)C)=N\Nc1cc(C)c2ccccc2n1 | i | 10* | i | i | i
C#CCOCCOCCOCCNc1nc(N2CCN(C(=O)CCCCCCCCCCNC(=O)Cn3cc(C[C@@H](C)O)nn3)CC2)nc(N2CCN(C(=O)CCCCCCCCCCNC(=O)[C@@H]([C@H](C)CC)n3cc(CCCCCN)nn3)CC2)n1 | / | 6.9* | i | / | i
O=C(NC1CCN(Cc2ccccc2)CC1)c1ccccc1OCc1ccccc1 | i | i | i | i | i
CC(=O)NCCNC(=O)C1CCC(CNc2nc(=S)[nH]c3ccccc23)CC1 (centres undefined) | i | i | i | i | i
COc1cccc(NC(=S)N2CCC(NC(=O)c3ccco3)CC2)c1 | i | i | i | i | i
Cc1ccc(C2=CC(c3ccc(C)cc3)n3ncnc3N2)cc1 (centres undefined) | i | i | i | i | i
CC(C)c1ccc(C(=O)NNC(=O)c2ccncc2)cc1 | i | i | i | i | i
CCOC(=O)c1cnc(Nc2nc3ccccc3o2)nc1CSc1ncccn1 | i | i | -5.6* | i | i
Cc1ccc(S(=O)(=O)N2CCC(=O)N(C(COCc3ccc(C(F)(F)F)cc3)Cc3ccccc3)CC2)cc1 (centres undefined) | -7.3* | i | i | i | i
SMILES | RGS4 pot | MrgX1 PAM | MrgX1 antag | RGS4 block | MrgX1 agonist
Cc1ccccc1NC(=S)NC(NC(=O)c1ccccc1C)C(Cl)(Cl)Cl (centres undefined) | i | i | i | i | i
COc1ccc(OC)c(N(CC(=O)NC2CCCC2)S(=O)(=O)c2ccc(OC)c(OC)c2)c1 | i | i | i | i | i
COc1ccc(OC)c(N(CC(N)=O)S(=O)(=O)c2ccc(OC)c(OC)c2)c1 | i | 12* | i | i | i
Fc1ccc([C@@H]2CCNC[C@H]2COc2ccc3c(c2)OCO3)cc1 | -7.1* | i | i | i | i
COc1ccc(OC)c(NC(=O)COc2ccc(S(=O)(=O)N3CCCC3)cc2)c1 | i | i | i | i | i
C=C1C(=O)O[C@H]2[C@H]1[C@@H](O)CC(=C)[C@@H]1CC(=O)[C@@H](C)[C@H]21 | i | i | i | 6.7* | i
CC(=O)COc1cc(C)cc2oc(=O)cc(-c3ccccc3)c12 | i | i | i | i | i
CCOC(=O)COc1ccccc1/C=N\NC(=O)c1cc2c(ccc3ccccc32)o1 | -8.8* | i | i | i | i
O=C(c1cc(-c2ccccc2)nc2ccccc12)N1CCN(c2ccccc2O)CC1 | -7.1* | i | i | i | i
O=C1CCCc2nc(N3CCN(C(c4ccccc4)c4ccccc4)CC3)ncc21 | -7* | i | i | i | i
CCOC(=O)CC(=O)CSc1nc(CC)c(C)cc1C#N | i | i | i | i | i
Cc1cc(C)c(-c2c(O)c3cnn(-c4ccccc4)c3[nH]c2=O)c(C)c1 | i | i | i | i | i
COc1ccc(NS(=O)(=O)c2cccc(C(=O)NCC(c3ccc(OC)cc3)N3CCOCC3)c2)cc1 (centres undefined) | i | i | -4.7* | i | i
COc1ccccc1NC(=O)C(C)OC(=O)CCSc1ccc(F)cc1 (centres undefined) | i | i | i | i | i
O=C(CC1(O)C(=O)Nc2ccccc21)c1cccc(Br)c1 (centres undefined) | i | i | i | i | i
Cc1cccc(-n2c(-c3csc(C(C)C)c3)n[nH]c2=S)c1 | i | i | i | i | i
O=C(Nc1ccccc1C(=O)O)c1cccc(NC(=O)c2ccccc2Cl)c1 | -7* | i | i | i | i
C[C@H]1CC[C@]2(O[C@@H](CCO)C[C@H](O)[C@H]2O)O1 | i | i | i | i | i
O=C(NCc1ccccn1)C(=O)C1C(=O)Nc2ccccc21 (centres undefined) | i | i | i | i | i
Oc1c(C=Nc2ccc(Cl)cn2)sc2ccccc12 | i | i | i | i | i
Cc1cccc(C)c1Nc1nnc(SCC(=O)c2ccc(Br)s2)s1 | -7.7* | i | i | i | i
CCN(CC)CCCNC(=O)c1cc(Cl)c(NC(=O)C2=C(C)OCCS2)cc1OC | i | i | i | i | i
COCCOC(=O)/C(=C\c1cc(C(C)(C)C)c(O)c(C(C)(C)C)c1)C(C)=O | i | 6.6* | i | i | i
Cc1ccc(/C=C/C(=O)Nc2cccnc2)o1 | i | i | -7.1* | i | i
COc1ccc(N2C(=O)CSC2c2ccc3c(c2)OCO3)c(OC)c1 (centres undefined) | i | i | i | i | i
O=Cc1cc(Br)c(OC(=O)N2CCOCC2)c(Br)c1 | i | i | i | i | 27*
